Values joined by “and” are separate entries in the source; they are usually repeats but may differ in a detail not shown here. Equal entries are not always repeated. Where two headings read alike, the source gives them in different places. Values belong to the compound of their own block, whether it stands above or below them.
Tests used:
FGFR1 = FGFR1 (Homo sapiens, UniProt P11362); assay: Kinase inhibition assay; assay type: biochemical; conditions: for inhibition at 0.1 µM / inhibition at 0.01 µM / inhibition at 1 µM: read-out: FGFR1 inhibition rate (%)
SNU16 cancer cell lines = assay: Cell proliferation assay; assay type: cell-based
[1] = Whole blood stability assay; assay type: in vitro ADME, BALB/c nude mice; conditions: BALB/c nude, mouse, fresh whole blood
Method in brief: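 Fresh BALB/c nude mouse blood was prewarmed 10 min at 37 °C, then spiked with test compound from a DMSO working solution. Aliquots taken at 0, 0.5, 1, 2 and 5 h were quenched with acetonitrile, centrifuged, and the supernatant diluted in acetonitrile/water. Remaining parent was quantified by UPLC–MS/MS (MRM). GSH adduct was monitored in negative-mode MRM (product ion m/z 272). Triplicates.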

BaF3/TEL-KDR cell = assay: Cell proliferation assay, BaF3/TEL-KDR; assay type: cell-based; conditions: read-out: BaF3/TEL-KDR IC50
NCI-H1581 xenograft = assay: In vivo antitumor activity, NCI-H1581 xenograft mouse model; design: species or system nude mice (BALB/c); conditions: 12.5 mg/kg, 20 days
BaF3/TEL-FGFR1 cell = assay: Cell proliferation assay, BaF3/TEL-FGFR1; assay type: cell-based; conditions: read-out: BaF3/TEL-FGFR1 IC50
H1581 cells = assay: Cell proliferation assay, H1581; assay type: cell-based; conditions: read-out: H1581 IC50; FGFR1 amplification
KG1 cells = assay: Cell proliferation assay, KG1; assay type: cell-based; conditions: read-out: KG1 IC50; FGFR1OP2-FGFR1 (FGFR1-translocated)
UMUC14 cells = assay: Cell proliferation assay, UMUC14; assay type: cell-based; conditions: read-out: UMUC14 IC50; FGFR3 mutation
[2] = Homo sapiens, SNU-16, read-out: SNU16 IC50

Chain of FGFR1 (P11362 22-822): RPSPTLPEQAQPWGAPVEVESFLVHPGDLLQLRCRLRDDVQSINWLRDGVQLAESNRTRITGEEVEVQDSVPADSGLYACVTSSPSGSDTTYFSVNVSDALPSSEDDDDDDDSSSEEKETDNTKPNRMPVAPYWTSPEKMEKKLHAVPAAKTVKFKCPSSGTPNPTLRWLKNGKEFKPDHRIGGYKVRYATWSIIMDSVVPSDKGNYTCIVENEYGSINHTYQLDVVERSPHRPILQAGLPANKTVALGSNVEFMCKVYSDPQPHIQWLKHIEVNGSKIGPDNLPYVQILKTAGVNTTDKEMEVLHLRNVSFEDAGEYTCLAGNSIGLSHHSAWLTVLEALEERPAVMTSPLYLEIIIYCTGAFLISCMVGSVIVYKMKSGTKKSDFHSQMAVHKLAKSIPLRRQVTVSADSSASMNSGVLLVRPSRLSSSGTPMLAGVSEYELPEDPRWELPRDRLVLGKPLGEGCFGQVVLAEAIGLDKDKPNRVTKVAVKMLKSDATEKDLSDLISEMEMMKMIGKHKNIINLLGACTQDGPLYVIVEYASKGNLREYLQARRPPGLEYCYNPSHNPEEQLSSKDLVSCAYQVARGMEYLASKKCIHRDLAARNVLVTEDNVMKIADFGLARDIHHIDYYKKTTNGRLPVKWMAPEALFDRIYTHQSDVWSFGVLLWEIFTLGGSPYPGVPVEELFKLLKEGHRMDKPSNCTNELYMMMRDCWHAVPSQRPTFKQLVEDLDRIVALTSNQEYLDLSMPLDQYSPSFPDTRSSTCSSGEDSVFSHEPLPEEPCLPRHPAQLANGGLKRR

Compound: Cc1c(-c2c3c(N)n[nH]c(=O)c3nn2-c2ccccc2)oc2c(Cl)cccc12 [Compound 8p]
inhibition at 0.1 µM (FGFR1): 38.1%

Compound: Nc1n[nH]c(=O)c2nn(-c3ccccc3)c(-c3ccccc3)c12 [Compound 7]
inhibition at 0.01 µM (FGFR1): 22.9%
inhibition at 0.1 µM (FGFR1): 20.4%
inhibition at 1 µM (FGFR1): 19.9%

Compound: Cc1c(-c2c3c(N)n[nH]c(=O)c3nn2-c2ccccc2)oc2ccc(Cl)cc12 [Compound 8j]
IC50 (FGFR1): 56.4 ± 15.8 nM

Compound: Nc1n[nH]c(=O)c2nn(-c3ccccc3)c(-c3ccco3)c12 [Compound 6]
inhibition at 0.01 µM (FGFR1): 18.6%
inhibition at 0.1 µM (FGFR1): 19.6%
inhibition at 1 µM (FGFR1): 22.9%

Compound: CC(=O)Nc1ccc(-n2nc3c(=O)[nH]nc(N)c3c2-c2oc3ccc(C)cc3c2C)cc1 [Compound 9j]
inhibition at 0.1 µM (FGFR1): 76.4%

Compound: Cc1c(-c2c3c(N)n[nH]c(=O)c3nn2-c2ccccc2)oc2ccc(Br)cc12 [Compound 8m]
IC50 (FGFR1): 66.8 ± 16.5 nM
IC50 (SNU16 cancer cell lines; [2]): > 1000 nM

Compound: Cc1c(-c2c3c(N)n[nH]c(=O)c3nn2-c2ccccc2)oc2cc(Cl)ccc12 [Compound 8i]
inhibition at 0.1 µM (FGFR1): 64.2%
inhibition at 1 µM (SNU16 cancer cell lines; Homo sapiens, SNU-16, read-out: SNU16 proliferation inhibition): 49.7%

Compound: COc1ccc2oc(-c3c4c(N)n[nH]c(=O)c4nn3-c3ccccc3)c(C)c2c1 [Compound 8f]
IC50 (FGFR1): 77.5 ± 14.7 nM

Compound: COc1ccc2c(C)c(-c3c4c(N)n[nH]c(=O)c4nn3-c3ccccc3)oc2c1 [Compound 8d]
IC50 (FGFR1): 67.7 ± 3.9 nM

Compound: AZD4547
IC50 (BaF3/TEL-KDR cell): 417 ± 10 nM
TGI (tumor weight inhibition rate at the treatment endpoint) (NCI-H1581 xenograft): 65.6%
IC50 (BaF3/TEL-FGFR1 cell): 0.5 nM
IC50 (H1581 cells): 59.8 ± 8.1 nM
IC50 (SNU16 cancer cell lines; read-out: SNU16 IC50, FGFR2 amplification SNU16 cell line): 3.7 nM and 5 nM
IC50 (KG1 cells): 3.7 ± 0.6 nM
IC50 (UMUC14 cells): 6.4 ± 1.3 nM

Compound: Cc1ccc2oc(-c3c4c(N)n[nH]c(=O)c4nn3-c3ccc(CNC(=O)OCc4ccccc4)cc3)c(C)c2c1 [Compound 9m]
IC50 (FGFR1): 13.8 ± 1.3 nM

Results, then the compound that gave them:

inhibition at 0.1 µM (FGFR1): 16.9%
Compound: Cc1ccc2oc(-c3c4c(N)n[nH]c(=O)c4nn3Cc3ccc([N+](=O)[O-])cc3)c(C)c2c1 [Compound 9w]

inhibition at 0.1 µM (FGFR1): 73.9%
IC50 (SNU16 cancer cell lines; [2]): > 1000 nM
Compound: CCCCNc1cc(F)c(-n2nc3c(=O)[nH]nc(N)c3c2-c2oc3ccc(C)cc3c2C)c(F)c1 [Compound 9z]

half-life at 1 μmol/L [1]: 71.2 h
Compound: C/C=C/C(=O)Nc1ccc(-n2nc3c(=O)[nH]nc(N)c3c2-c2oc3ccc(C)cc3c2C)cc1 [Compound 10b]

IC50 (SNU16 cancer cell lines; [2]): 660 ± 322 nM
Compound: C=CC(=O)Nc1cccc(-n2nc3c(=O)[nH]nc(N)c3c2-c2oc3ccc(C)cc3c2C)c1 [Compound 10l]

inhibition at 0.1 µM (FGFR1): 66.2%
Compound: CCC(=O)Nc1ccc(-n2nc3c(=O)[nH]nc(N)c3c2-c2oc3ccc(C)cc3c2C)cc1 [Compound 9o]

From article PMC7982429 (Acta Pharmaceutica Sinica. B, 2020)
